# Source: ChEMBL document CHEMBL5244203, “Thiadiazolodiazepine analogues as a new class of neuromuscular blocking agents: Synthesis, biological evaluation and molecular modeling study” (Eur J Med Chem, 2017)
# The source made the active and inactive calls. The rule behind the calls is not given here.
# Experiments:
# Rattus norvegicus [1] = experiment: Neuromuscular blocking activity in against electrically-induced twitches in Wistar rat tibialis muscle assessed as time duration of muscle block at 100 mg/kg, ip; format: functional
# In short: (§1)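 Male Wistar rats (250 g, N = 4-8 per group) anaesthetized with urethane (25% in water, 1.25 g/kg i.p.). Tracheal cannula with artificial room-air ventilation at 90 breaths/min, 20 c.c./kg. Rectal temperature held at 37 ± 1 °C. Tibialis twitch tension is expressed as % of pre-drug amplitude. Drug is given i.p. in DMSO or water, 1-100 mg/kg; ED50 and 90%-depression dose derived; mean ± S.E.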
# Rattus norvegicus [2] = experiment: Neuromuscular blocking activity in Wistar rat tibialis muscle assessed as reduction in electrically induced twitches at 100 mg/kg, ip in presence of physostigmine; format: functional, organism-based
# Rattus norvegicus [3] = experiment: Neuromuscular blocking activity in Wistar rat tibialis muscle assessed as reduction in electrically-induced twitches by measuring time of onset at 100 mg/kg, ip; format: functional; in short: as §1
# Rattus norvegicus [4] = experiment: Neuromuscular blocking activity in Wistar rat tibialis muscle assessed as reduction in tetanus stimulated muscle twitches at 100 mg/kg, ip; format: functional, organism-based
# In short: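 Male Wistar rats (250 g, N = 4-8 per group) anaesthetised with urethane (1.25 g/kg i.p.), tracheally cannulated and ventilated with room air at 90 breaths/min. Tibialis twitch tension recorded with body temperature kept at 37 ± 1 °C. Tetanus given at 30 Hz for 5-10 s. Drug given i.p. in DMSO or water at 1-100 mg/kg. Twitches expressed as % of pre-drug amplitude.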
# Gallus gallus [5] = experiment: Neuromuscular blocking activity in chicks assessed as induction of spastic paralysis by measuring time of onset of muscle relaxation at 0.15 mmol/Kg, ip administered as single dose; format: functional
# In short: (§2)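 4-day-old chicks (50 g) receive a single submaximal dose i.p., taken from the rat twitch study (0.15 mmol/kg). The type of paralysis, flaccid or spastic, is noted. The onset of head drop and of complete paralysis is timed after administration. Atracurium and succinylcholine serve as positive controls.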
# Rattus norvegicus [6] = experiment: Neuromuscular blocking activity in Wistar rat tibialis muscle assessed as reduction in electrically-induced twitches by measuring time required for 90% blockage at 100 mg/kg, ip; format: functional; in short: as §1
# Rattus norvegicus [7] = experiment: Neuromuscular blocking activity in Wistar rat tibialis muscle assessed as reduction in electrically-induced twitches by measuring time required for 50% blockage at 100 mg/kg, ip; format: functional; in short: as §1
# Gallus gallus [8] = experiment: Neuromuscular blocking activity in ip dosed chicks assessed as induction of spastic paralysis; format: functional; in short: as §2
# Rattus norvegicus [9] = experiment: Neuromuscular blocking activity in ip dosed Wistar rat tibialis muscle assessed as reduction in electrically-induced twitches; format: functional; in short: as §1
# Gallus gallus [10] = experiment: Neuromuscular blocking activity in chicks assessed as induction of flaccid paralysis by measuring time of onset of muscle relaxation at 0.15 mmol/Kg, ip administered as single dose; format: functional; in short: as §2
# Gallus gallus [11] = experiment: Neuromuscular blocking activity in ip dosed chicks assessed as induction of flaccid paralysis; format: functional; in short: as §2
# Gallus gallus [12] = experiment: Neuromuscular blocking activity in chicks assessed as induction of flaccid paralysis by measuring time of onset of head drop at 0.15 mmol/Kg, ip administered as single dose; format: functional; in short: as §2
# Rattus norvegicus [13] = experiment: Reversal of neuromuscular blocking activity in Wistar rat tibialis muscle assessed as time of onset of reversal at 100 mg/kg, ip in presence of physostigmine; format: functional
# Rattus norvegicus [14] = experiment: Reversal of neuromuscular blocking activity against electrically induced twitches in Wistar rat tibialis muscle at 100 mg/kg, ip in presence of physostigmine relative to control; format: functional
# [15] = Toxicity in ip dosed mouse measured for 72 hrs; format: organism-based; details: in vivo
# In short: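 Male mice, grouped, given i.p. doses of 0.1-5 mmol/kg. Observed continuously for 6 h, then kept under observation for 72 h, with behavioural changes and deaths recorded. Percentage death per dose converted to probits to derive the LD50.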
SMILES,Time (Rattus norvegicus [1]) [min],Activity (Rattus norvegicus [2]),Time (Rattus norvegicus [3]) [min],Activity (Rattus norvegicus [4]),Time (Gallus gallus [5]) [min],Time (Rattus norvegicus [6]) [min],Time (Rattus norvegicus [7]) [min],ED50 (Gallus gallus [8]) [µmol/kg],ED50 (Rattus norvegicus [9]) [µmol/kg],Time (Gallus gallus [10]) [min],ED50 (Gallus gallus [11]) [µmol/kg],Time (Gallus gallus [12]) [min],Time (Rattus norvegicus [13]) [min],Activity (Rattus norvegicus [14]) [%],LD50 at 72 h [15] [mg/kg]
C[N+](C)(C)CCOC(=O)CCC(=O)OCC[N+](C)(C)C.[Cl-].[Cl-] [SUCCINYLCHOLINE CHLORIDE],20,inactive,2,inactive,0.5,5,3,30,30,–,–,–,–,–,–
O=C1CCCN2N=C(c3ccc(F)cc3)SC2=N1,110,inactive,10,Active,–,28,18,–,360,15,300,11,–,–,–
O=C1CCCN2N=C(c3ccc(Br)cc3)SC2=N1,70,–,3,Active,–,10,7,–,150,1,150,0.25,1,100,195
COc1ccc(CC2c3cc(OC)c(OC)cc3CC[N+]2(C)CCC(=O)OCCCCCOC(=O)CC[N+]2(C)CCc3cc(OC)c(OC)cc3C2Cc2ccc(OC)c(OC)c2)cc1OC.O=S(=O)([O-])c1ccccc1.O=S(=O)([O-])c1ccccc1 (configuration not stated) [ATRACURIUM BESYLATE],30,–,5,Active,–,12,8,–,16,10,16,5,2,100,–
